According to the EternaBench riboswitch data:

System: MS2 coat protein
Experiment: apparent Kd, MS2 coat protein; higher = weaker binding; RNA-MaP array; FMN 200 µM where present
How it was run: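 Two titrations, one without ligand and one with constant ligand, were run with SNAP-549-labelled MS2 coat protein from 0.7 or 1.5 nM, doubling to 3 µM. The targets were designs transcribed by stalled E. coli RNA polymerase on Illumina sequencing-chip clusters, in 100 mM Tris-HCl pH 7.5, 80 mM KCl, 4 mM MgCl2, BSA, DTT, yeast tRNA and Tween-20. The apparent Kd is the median of filtered per-cluster binding-curve fits, with green signal normalised to red-channel RNA signal and control-cluster median Fmax.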

[1] = designed as: OFF switch for flavin mononucleotide, no ligand
[2] = ligand present: flavin mononucleotide, designed as: OFF switch for flavin mononucleotide
[3] = designed as: ON switch for flavin mononucleotide, no ligand
[4] = ligand present: flavin mononucleotide, designed as: ON switch for flavin mononucleotide

Sequence | apparent Kd [1] [nM] | apparent Kd [2] [nM] | apparent Kd [3] [nM] | apparent Kd [4] [nM]
UGUCGGAGCAGAGGAUAUACAUGAGGAUCACCCAUGUAAUAUGAUCUAGCCUGGAAACAGGCAAUGUAGAAGGCUGCUCCGACA | 92.6 | 1020 |  | 
CGGUGACUGGUGAGGAUAUCGUGUUCGAAAGAACGUGAGAAGGCACAUGAGGAUCACCCAUGUGAUCCUCAUCG | 26.1 | 163 |  | 
GCCGCGUUUCGCGCCUACAUGAGGAUCACCCAUGUUUGUGGGCAGGAUAUCGUCCGCUCUGCGGGCGAGAAGGGCUGUUGUGGU |  |  | 57.7 | 50
AUCAUCUUGUCAGGAUAUGCGUGUCAACGAAAGUAGACAAUCUUAAUAACAUGAGGAUCACCCAUGUAGAAGGGACGAGAUGAU | 19.8 | 21 |  | 
UAAUUAAGUGUGAGGAUAUGCUGGUCCUUGGAUCAGCAGAAGGCACAUGAGGAUCACCCAUGUAAAUUAUUUAU | 103 | 437 |  | 
GGACGUCACAUUUACAUGAGGAUCACCCAUGUCGAAAGACAUGAGGAUAUGCUACCUAAUUGGUAGCAGAAGGCAUGGACGUCC |  |  | 408 | 228
GUGCAUUCGUAGAAGGGUGACAUGAGGAUCACCCAUGUGCGCUGGGCUCAGGAUGCCUCAGCGCCACAGGAUAUACGAAGCACC |  |  | 97.6 | 35.1
UUUACUUACGAAGGAUAUGGUUACAUGAGGAUCACCCAUGUAUGUAUAUUGAUCUAGUAUUUUAACCAGAAGGUCGUGAUUAUU | 31.8 | 46.9 |  | 
AAGUAGGUAGGAUAUACAUGGAUAUACAUUCAUGUGGACCUACAUGAGGAUCACCCAUGUAGAAGGACCUACUA | 36.9 | 79.1 |  | 
UUUUUCUGCUGAGGAUAUUGCUCGUGCGUACAUGAGGAUCACCCAUGUGUCUUGAUCCUCUUCUGCAAGAAGGCAGCUCUCUCU | 403 | 155 |  | 
UAAGUACAUGAGGAUCACCCAUGUUGGAAUAGAGCAGGAUAUGUGCAGAGGGAAAUAAAAACAGAAGGGCUAAGAA |  |  | 45.3 | 28.6
AUAUCUCCCUAGAAGGUGUAACGACAAUUGCAUCACGUAGUUGGCGUAGCAAGGAUAUGGGACAUGAGGAUCACCCAUGUGGAU |  |  | 15.9 | 8.88
CAGUGCAAUGUAGGAUAUGCUCAGGAUAACUGAGCAGAAGGACAUGAGGAUCACCCAUGUCAAAUGAAAGAUAAUAAAGCACUG | 14.3 | 17.8 |  | 
ACACUGUGAGGAUAUACAUGAGGAUCACCCAUGUUAAGGAAGUCGUGGUUAAUUUAAGGUAGAAGGCGCUUAUU | 41.3 | 42.8 |  | 
UGUGCGUUGAUCUUCGAUCGGAGUACAUGAGGAUCACCCAUGUAGGAUAUUCAAAGACGCAGAUAGAAGAAGGACAUCGGAUUA | 13.2 | 11.1 |  | 
CUAGACAGAUCAGGAUAUCAUCGCAUGGUGCAUCCCUGUGAUUACAUGAGGAUCACCCAUGUGGAUGAGAAGGGAUUACUAUGU | 31.9 | 10.7 |  | 
GGUGGACAUGAGGAUCACCCAUGUGAGGAUAUCGGCUAUCUACUCGCUGUCGGUUGCUCGAGAAGGCACAUUGU | 177 | 171 |  | 
GCGUAAUAGGUGUAGCUAGUCGUGCAAGAAGGGUGGUGAACAUGAGGAUCACCCAUGUGGUCAAUACAGGAUAUUGCUAUACGC |  |  | 572 | 139
AUAUCUAUGUAAGGAUAUAGAUGAUAUACGCCUCCGACAUGAGGAUCACCCAUGUUAUAUUUUGUCUAGAAGGUACAUUGUCGG |  |  | 168 | 170
UCCCAGUAAGGAUAUCAGGCAAGUCUCCGGGAGCUUAGUCGUGAGAAGGUACAUGAGGAUCACCCAUGUGAUUG | 58 | 211 |  | 
UCCCUAAGGCGGGCCGACCAUACAUGAGGAUCACCCAUGUCGAGAAGGUGCUCACGGGUGGGUGGCAAGGAUAUCGGGUCGGAU |  |  | 78.8 | 40.5
GGAUAGGACAGAGGAUAUACGGAUAGGAUCUACUAUCUUCCUUAAAUAACAUGAGGAUCACCCAUGUAGAAGGCUGUCCUAUCG | 18.6 | 67.9 |  | 
AACGAGCUAGGAUAUGCACGGAAAAGCGUGGUCACUUAUGGACAUGAGGAUCACCCAUGUAGAAGGAGCGACGC | 22.5 | 18.9 |  | 
GGUACUCAAAGAGUACCAAUACGAACAUGAGGAUCACCCAUGUAGGAUAUGCUACUCAAAGAGUAGCAGAAGGACAUGUGCCAU | 42 | 282 |  | 
UAUUAGAUCCGAGGAUAUCCUUUUUUCUUACAUGAGGAUCACCCAUGUAAAGGGAUUGAGUUGUAGGAGAAGGCGGAUUUAGUU |  |  | 33.4 | 15.1
AGUUAAUAUCGAGGAUAUGUCUAGACACAUGAGGAUCACCCAUGUAUGUGUAUAGAAGGCGAUAUUAACAGCAUGUUACAUGCG |  |  | 39 | 16.1
CCAUCGAGUGUGAGGAUAUGCUGGUCCUUGGAUCAGCAGAAGGCACAUGAGGAUCACCCAUGUGGAUACGGUGG | 31 | 235 |  | 
UCUUCACAUGAGGAUCACCCAUGUGAGGAUAUGGAUUCGCUGGCCGUAGCCAGUGGAUCCAGAAGGCGCAUGAU | 23.8 | 25 |  | 

Sequence | apparent Kd [1] [nM] | apparent Kd [2] [nM] | apparent Kd [3] [nM] | apparent Kd [4] [nM]
CCCUUUAGAGGAUAUACAUGAGGAUCACCCAUGUCUUGGGUCCGGCCUGAUCUGGUACGUAGAAGGCUGUUGGU | 187 | 158 |  | 
ACGCGAUGGGAGAAGGUACUUUAAGAAUUUUUCACAUGAGGAUCACCCAUGUAAGGAUAUCCCAUCGUUAAAUAUUAUACAGCA | 5.07 | 4.82 |  | 
GGGUACAUCGGAGGAUAUCAUGUAAAUACAUGAGGAUCACCCAUGUCGAUGGAGACAUCGGAGAUUGAGAAGGCCGAGGUACCG |  |  | 191 | 9.91
GAGCCUCCGUAGAAGGCCGCGGAAUCCGAACGCGGAGGAUAUACAUGAGGAUCACCCAUGUGAAAGUGGAACGAUAAAACGCUU | 14.7 | 47.2 |  | 
UUAAAUCAUGUAGGAUAUGCAUGGCGAAGCUACGCAGAAGGACAUGAGGAUCACCCAUGUUAUAGCUAGGCAGUUCCCUGGCAA | 70.2 | 214 |  | 
AGAAAUUAGUGAGGAUAUGCAUAAUGUGUAGCUGCAGAAGGCACGGACCACAAGACAUGAGGAUCACCCAUGUGGUAUAUAGAU | 25.9 | 29.3 |  | 
UUUUAAUAAGAGAAGGAGCACUUCAUGAGGAUCACCCAUGUGUUAGUAGUUAGGAUAUUUAAUAACAUGAGGAUCACCCAUGUC |  |  | 159 | 123
CAAAACUGAGGAUAUACAUGAGGAUCACCCAUGUCCAAGGUCCUGGGCGGAUGCUGCUGUAGAAGGCGGAAAGA | 22.4 | 32.4 |  | 
AGCUCCGCGGCCACUUAUUGUGCACAUGAGGAUCACCCAUGUCAGGAUAUCCUUGAGCCUCACAAGGAGAAGGGACAUAAGGUU | 643 | 334 |  | 
ACCUCACAUGAGGAUCACCCAUGUAAGGAUAUCUUCGCUUUGACGUUGUUCUAUGCGAAGAGAAGGUACACGGC | 28.3 | 111 |  | 
CUUAAACAUGAGGAUCACCCAUGUCAGGAUAUGAUACUAUGUACUUCGGUACAUAGUAUCAGAAGGGAUAUAAA | 34.2 | 33.5 |  | 
UUGGACGUCGUAGGAUAUGUAGGAUAUUCCUACAUGAGGAUCACCCAUGUUGGCAUGGAAGAAGGACAGAAGGACGAUGUCCAU |  |  | 158 | 4.94
AAUAUGUUGCAGAAGGCCAUGUUGUGGUAGUACCUCAUGACAUGAGGAUCACCCAUGUUUGUGUUGGAGGAUAUGCAAUAUAUU | 37.7 | 201 |  | 
AUAUUACGAGGAUAUCGUUUUUAUCACAUGAGGAUCACCCAUGUAAUUUAUGUUUCGUUUCGAGAAGGCGUAAGUU | 19.8 | 22 |  | 
CGAUGACAAAGUCAUCGAUUACGAACAUGAGGAUCACCCAUGUAGGAUAUGCUACUCAAAGAGUAGCAGAAGGACAUGUGUCUU | 35.6 | 155 |  | 
UGAACUAUGUAGAAGGCCCACAUUAAUAUGUAGGGAGGAUAUACAUGAGGAUCACCCAUGUGAAGAGCAAGAGGAUUUAACAGA | 23.9 | 106 |  | 
UAUCCACAUGAGGAUCACCCAUGUGAGGAUAUGUCCAUAUUCGGCAAAUCGGAUAUGGACAGAAGGCACACCGG | 36.9 | 103 |  | 
AAGUUGUCAGGAUAUCGUUAAUUUAGUUGUUUGUAUUAGUUCGAGAAGGGACAUGAGGAUCACCCAUGUUUGCA | 26.4 | 34 |  | 
CAGCGAUAGCUGAACAAUCUAUCUGAGGAUAUUCAUAAAACAUGAGGAUCACCCAUGUAAAAUUGGGAGAAGGCAGAUAGAUUG |  |  | 12.6 | 4.69
GUAGCUCCUGACAUGAGGAUCACCCAUGUUCACUUAUUAAAUCAGGAUAUCCUCUCGAAACGAGAGGAGAAGGGAUAAGCUACU |  |  | 7.84 | 7.36
UUGGACGUCGUAGCAUAUGUAGGAUAUUCCUACAUGAGGAUCACCCAUGUUGACAUGGAAGAAGGACAGAAGGACGAUGUCCAU |  |  | 146 | 5.47
AGUGCGUAUGUGAGGAUAUGCUGGUCCUUGGCUCGGCAGAAGGCACAUGAGGAUCACCCAUGUGGUGUCGUACG | 62.2 | 412 |  | 
CUUUCGUGAGGAUAUGUGGCUUCGAUCGUGAGAUCGAAAAUACAGAAGGCACAUGAGGAUCACCCAUGUUCCUC | 37.8 | 456 |  | 
AUACAUGAGGAUCACCCAUGUUACAUGGCCUUGAUAGAUUGUAGAAGGAUGUUAUUAUUUUUUUCAUAGGAUAUACUAUUUAGU | 120 | 105 |  | 
AAUUGACACGUAGGAUAUCGAUCUAAUUUAAUUCGAGAAGGACGCACAUGAGGAUCACCCAUGUUUAAUGGAUUAGACAUGUUG | 162 | 328 |  | 
UUCAGCUUGACAGGAUAUACAUGACUGCGAAAGCAGUCUAUCUUAAUAACAUGAGGAUCACCCAUGUAGAAGGGUCGAGCUGAA | 16.2 | 26.5 |  | 
GUCUUACAUGAGGAUCACCCAUGUGAGGAUAUGGUUUCGCUGGCCGUAGCCAGUGGAACCAGAAGGCGCAUGAU | 25.7 | 44.9 |  | 
